Measurements taken from ChEMBL document CHEMBL1143308, “Spiro-piperidine azetidinones as potent TRPV1 antagonists” (Bioorg Med Chem Lett, 2009).
pIC50: −log10 of the molar value. Converted amounts (≈) assume the structure as drawn. The source made the active and inactive calls. No cut-off for these calls is given here.

Experiments:
[1] = biological target: T1, Transient receptor potential cation channel subfamily V member 1 (Homo sapiens, UniProt Q8NER1); assay: Antagonist activity at TRPV1 expressed in HEK293 cells assessed as inhibition of capsaicin-induced activation by FLIPR assay; format: functional, cell-based
Procedure, shortened: (§1)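 FLIPR calcium-flux run at 37 °C in a HEK293 line stably transfected with TRPV1. Channel activated by capsaicin or by PMA, and the IC50 is taken against each agonist. Compounds dissolved in DMSO, with DMSO alone as the vehicle control.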

[2] = biological target: T1, Transient receptor potential cation channel subfamily V member 1; assay: Antagonist activity at TRPV1 expressed in HEK293 cells assessed as inhibition of PMA-induced activation by FLIPR assay; format: functional, cell-based; procedure, shortened: as §1
[3] = AUC (0 to 6 hrs) in rat at 10 mg/kg, po; format: ADME, organism-based; parameters: time < 6 hr, dose 10 mg/kg, route oral; settings: plasma
Procedure, shortened: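 Rat pharmacokinetics: oral dosing at 10 mpk in 20% HPBCD vehicle; AUC taken over 0–6 h.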

[4] = Aqueous solubility of the compound; format: physicochemical; settings: buffer
[5] = biological target: T1, Transient receptor potential cation channel subfamily V member 1; assay: Antagonist activity at TRPV1 expressed in HEK293 cells assessed as inhibition of capsaicin-induced activation at 10 uM by FLIPR assay; format: functional, cell-based; parameters: scale not given: the % may be the effect or the level left
Procedure, shortened: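 TRPV1 FLIPR run at 37 °C in stably transfected HEK293 cells, capsaicin-activated. Percent inhibition measured with test compound at a single concentration of 10 µM, from DMSO solution, with a DMSO vehicle control.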

[6] = Stability in pH 7.4 buffer assessed as formation of 1-(tert-butoxycarbonyl)-3-(phenyl(phenylamino)methyl)azetidine-3-carboxylic acid after 2 hrs; format: physicochemical; settings: pH 7.4, 2 h
Procedure, shortened: (§2)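 Compound held in pH 7.4 buffer spiked with 0.1 M NaSMe and methylamine to mimic plasma nucleophiles. Followed by LC–MS for up to 24 h, tracking loss of parent and appearance of the ring-opened amino acid.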

[7] = Stability in pH 7.4 buffer after 24 hrs; format: physicochemical; settings: pH 7.4, 24 h; procedure, shortened: as §2
[8] = Oral bioavailability in rat at 10 mg/kg; format: ADME, organism-based; settings: in vivo
[9] = Half life in iv dosed rat; format: ADME, organism-based; settings: in vivo
Procedure, shortened: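 Rat dosed intravenously as an add-on to the oral PK study (10 mpk oral in 20% HPBCD); terminal half-life from the iv arm.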

T1 sequence (Q8NER1 whole entry): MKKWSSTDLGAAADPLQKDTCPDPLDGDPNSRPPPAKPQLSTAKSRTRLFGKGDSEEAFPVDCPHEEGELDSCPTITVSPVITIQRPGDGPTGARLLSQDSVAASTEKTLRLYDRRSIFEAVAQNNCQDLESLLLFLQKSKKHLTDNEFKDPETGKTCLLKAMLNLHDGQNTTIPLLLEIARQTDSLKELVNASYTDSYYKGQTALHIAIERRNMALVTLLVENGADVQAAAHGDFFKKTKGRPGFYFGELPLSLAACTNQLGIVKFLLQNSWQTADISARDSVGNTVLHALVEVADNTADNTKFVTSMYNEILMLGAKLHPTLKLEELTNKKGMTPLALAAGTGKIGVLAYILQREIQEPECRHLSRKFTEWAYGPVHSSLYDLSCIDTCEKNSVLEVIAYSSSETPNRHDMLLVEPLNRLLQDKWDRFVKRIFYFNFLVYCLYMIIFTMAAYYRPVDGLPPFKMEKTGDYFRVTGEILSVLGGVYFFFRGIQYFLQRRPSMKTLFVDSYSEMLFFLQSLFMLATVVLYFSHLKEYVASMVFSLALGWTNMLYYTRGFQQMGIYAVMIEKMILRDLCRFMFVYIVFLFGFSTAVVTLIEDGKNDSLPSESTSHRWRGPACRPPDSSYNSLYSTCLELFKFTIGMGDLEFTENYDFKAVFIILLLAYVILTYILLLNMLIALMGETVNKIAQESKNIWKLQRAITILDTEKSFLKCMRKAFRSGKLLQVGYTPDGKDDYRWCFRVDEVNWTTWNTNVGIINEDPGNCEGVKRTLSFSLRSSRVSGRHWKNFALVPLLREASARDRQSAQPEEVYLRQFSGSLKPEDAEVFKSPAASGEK

pIC50 [1]	pIC50 [2]	AUC(0-t) at 6 h [3]	SMILES	also measured
6.28	6.63	–	CC(C)(C)[C@H]1CC[C@@H](NC(=O)N2CCC3(CC2)C(=O)N(c2ccccc2)[C@H]3c2ccccc2)CC1	–
7.07	6.99	1660 ng·h/mL	O=C(Nc1ccc(C(F)(F)F)cc1)N1CCC2(CC1)C(=O)N(c1ccccc1)C2c1ccccc1 (racemic)	–
8.03	7.92	49 ng·h/mL	CC(C)(C)c1ccc(NC(=O)N2CCC3(CC2)C(=O)N(c2ccccc2)[C@H]3c2ccccc2)cc1	solubility [4]: 0.094 µM (≈ 0.044 µg/mL)
7.09	7.37	19 ng·h/mL	CC(C)c1ccc(NC(=O)N2CCC3(CC2)C(=O)N(c2ccccc2)[C@H]3c2ccccc2)cc1	–
–	–	–	O=C(Nc1ccc(C(F)(F)F)cc1)N1CCC2(CC1)C(=O)N(c1ccccn1)[C@@H]2c1ccccc1	Activity [5]: 83%
–	–	–	CC(C)(C)c1ccc(NC(=O)N2CCC3(CC2)CN(c2ccccc2-c2ccccc2)C3=O)cc1	Activity [5]: 73%
–	–	–	CC(C)(C)OC(=O)N1CC2(C1)C(=O)N(c1ccccc1)C2c1ccccc1 (centres undefined)	Stability [6]: Unstable
6.65	–	–	CC(C)(c1ccccc1)c1ccc(NC(=O)N2CCC3(CC2)C(=O)N(c2ccccc2)[C@H]3c2ccccc2)cc1	–
7.00	6.95	44 ng·h/mL	CC(C)c1ccc(NC(=O)N2CCC3(CC2)C(=O)N(c2ccccc2)C3c2ccccc2)cc1 (centres undefined)	–
–	–	–	CC(C)c1ccc(NC(=O)N2CCC3(CC2)C(=O)N(c2ccccc2)[C@@H]3c2ccccc2)cc1	Activity [5]: inactive
7.10	7.23	–	CC(C)(C)c1ccc(NC(=O)N2CCC3(CC2)CN(c2ccccc2)C3=O)cc1	–
6.69	6.50	–	O=C(Nc1ccc(C(F)(F)F)cn1)N1CCC2(CC1)C(=O)N(c1ccccc1)C2c1ccccc1 (racemic)	–
–	–	–	CC(C)(C)c1ccc(NC(=O)N2CCC3(CC2)C(=O)N(c2ccccc2)[C@@H]3c2ccccc2)cc1	Activity [5]: 8.5%
7.31	7.49	–	CC(C)(C)[C@H]1CC[C@H](NC(=O)N2CCC3(CC2)C(=O)N(c2ccccc2)[C@H]3c2ccccc2)CC1	–
–	–	–	CC(C)(C)OC(=O)N1CCC2(CC1)C(=O)N(c1ccccc1)C2c1ccccc1 (centres undefined)	Stability [7]: Stable
7.89	8.07	2500 ng·h/mL	O=C(Nc1ccc(C(F)(F)F)cc1)N1CCC2(CC1)C(=O)N(c1ccccn1)[C@H]2c1ccccc1	solubility [4]: 0.3 µM (≈ 0.144 µg/mL); bioavailability [8]: 45%; half-life [9]: 2.5 h
